This is an account of results in ChEMBL document CHEMBL2321870, “Psoralen derivatives as inhibitors of NF-κB/DNA interaction: synthesis, molecular modeling, 3D-QSAR, and biological evaluation” (J Med Chem, 2013).

The experiment addresses T1, Nuclear factor NF-kappa-B p105 subunit (Homo sapiens, UniProt P19838).
T1 sequence (P19838 whole entry): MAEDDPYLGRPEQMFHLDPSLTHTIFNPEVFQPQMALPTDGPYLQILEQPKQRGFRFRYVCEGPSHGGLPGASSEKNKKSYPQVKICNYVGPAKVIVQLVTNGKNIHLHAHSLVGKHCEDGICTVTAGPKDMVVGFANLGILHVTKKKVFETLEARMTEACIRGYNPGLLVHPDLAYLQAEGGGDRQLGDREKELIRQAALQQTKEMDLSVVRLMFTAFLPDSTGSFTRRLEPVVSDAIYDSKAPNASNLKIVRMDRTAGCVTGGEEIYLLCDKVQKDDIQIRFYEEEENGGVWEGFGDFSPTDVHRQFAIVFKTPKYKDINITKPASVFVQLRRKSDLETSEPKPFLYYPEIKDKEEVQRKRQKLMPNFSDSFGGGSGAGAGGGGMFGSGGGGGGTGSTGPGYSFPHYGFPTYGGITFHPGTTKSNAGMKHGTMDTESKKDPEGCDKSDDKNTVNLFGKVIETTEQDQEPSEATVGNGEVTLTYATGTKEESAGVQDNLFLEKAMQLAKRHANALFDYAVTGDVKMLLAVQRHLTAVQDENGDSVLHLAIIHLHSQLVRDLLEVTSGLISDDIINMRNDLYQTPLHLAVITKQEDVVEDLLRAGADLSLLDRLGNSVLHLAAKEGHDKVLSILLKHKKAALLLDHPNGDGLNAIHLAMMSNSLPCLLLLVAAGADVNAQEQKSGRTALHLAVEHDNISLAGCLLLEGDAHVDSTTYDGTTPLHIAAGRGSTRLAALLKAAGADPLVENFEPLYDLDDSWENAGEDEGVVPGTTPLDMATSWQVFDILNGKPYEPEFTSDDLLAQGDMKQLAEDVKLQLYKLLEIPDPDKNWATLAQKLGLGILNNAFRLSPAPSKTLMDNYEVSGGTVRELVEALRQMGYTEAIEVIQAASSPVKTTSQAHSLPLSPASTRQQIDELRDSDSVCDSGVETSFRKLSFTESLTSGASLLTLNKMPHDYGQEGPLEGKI
Briefly: Inhibition of human NF-kappaB p50/DNA interaction using 32P-labeled oligonucleotides as substrate preincubated for 20 mins before substrate addition measured after 20 mins by electrophoretic mobility shift assay. The gist of the method:
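Probe: NF-κB site dsDNA (5′-CGC TGG GGA CTT TCC ACG G-3′) end-labeled with γ32P-ATP/T4 kinase, annealed. 10 ng human p50 (± 10 ng p65) preincubated with compound 20 min RT in buffer TF + 5% glycerol, 1 mM DTT; 0.25 ng probe added, 20 min RT; run on 6% polyacrylamide, 0.25× TBE, 200 V.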
Usually EC50 stands for the concentration that produces a half-maximal response. With `CC(=O)Nc1ccc(NC(=O)CCc2c(C)c3cc4c5c(oc4c(C)c3oc2=O)CCCC5)cc1`, the EC50 came to 1000 µM.

Consider `Cc1oc2c(C)c3oc(=O)c(CC(=O)O)c(C)c3cc2c1C`, for which the EC50 was found to be 6000 µM.

Turning to `Cc1c(CC(=O)Nc2cccc(C(=O)O)c2)c(=O)oc2cc3occ(C(C)(C)C)c3cc12`, the concentration for a half-maximal effect (EC50) is 10 µM.

Consider `Cc1oc2c(C)c3oc(=O)c(CC(=O)Nc4ccc(C(=O)O)cc4)c(C)c3cc2c1C`, for which the EC50 is 100 µM.

As to `Cc1c(CCC(=O)Nc2ccc(C(=O)O)cc2)c(=O)oc2c(C)c3oc4c(c3cc12)CCCC4`, the EC50 came out at 60 µM.

In the case of `Cc1c(CC(=O)Nc2ccc(CC(=O)O)cc2)c(=O)oc2cc3occ(C(C)(C)C)c3cc12`, the EC50 came to 530 µM.

Turning to `Cc1c(CC(=O)Nc2cccc(C(F)(F)F)c2)c(=O)oc2c(C)c3oc4c(c3cc12)CCCC4`, the EC50 was 3000 µM.

On to `Cc1c(CC(=O)Nc2cccc(C(=O)O)c2)c(=O)oc2cc3oc4c(c3cc12)CCCC4`, for which the EC50 turned out to be 100 µM.

As for `Cc1c(CC(=O)Nc2cccc(C(=O)O)c2)c(=O)oc2c(C)c3oc4c(c3cc12)CCCC4`, the EC50 is 70 µM.

Consider `Cc1c(CCC(=O)Nc2cccc(C(=O)O)c2)c(=O)oc2cc3oc4c(c3cc12)CCCC4`, for which the concentration giving a half-maximal response (EC50) is 100 µM.

As for `Cc1c(CCC(=O)Nc2cccc(O)c2)c(=O)oc2c(C)c3oc4c(c3cc12)CCCC4`, the half-maximal effective concentration (EC50) worked out at 700 µM.

For the compound `Cc1oc2cc3oc(=O)c(CCC(=O)Nc4cccc(C(=O)O)c4)c(C)c3cc2c1C`, the EC50 is 600 µM.

As for `CC1=C/C(=C(/c2cc(C)c(O)c(C(=O)O)c2)c2c(Cl)ccc(S(=O)(=O)O)c2Cl)C=C(C(=O)O)C1=O` [CHROME AZUROL S], the concentration giving a half-maximal response (EC50) came to 100 µM.

As to `Cc1c(CCC(=O)Nc2ccccc2C(=O)O)c(=O)oc2cc3occ(C(C)(C)C)c3cc12`, the concentration for a half-maximal effect (EC50) is 60 µM.

Turning to `O=C1C=CC(=C(c2ccc(O)cc2)c2ccc(O)cc2)C=C1` [AURIN], the concentration for a half-maximal effect (EC50) was 50 µM.

Consider `Cc1oc2c(C)c3oc(=O)c(CCC(=O)Nc4ccc(C(=O)O)cc4)c(C)c3cc2c1C`, for which the EC50 was 60 µM.

Turning to `Cc1c(CCC(=O)NC(Cc2ccccc2)C(=O)O)c(=O)oc2cc3occ(C(C)(C)C)c3cc12` (racemic), the concentration for a half-maximal effect (EC50) is 100 µM.

Turning to `Cc1c(CC(=O)O)c(=O)oc2c(C)c3occ(C(C)(C)C)c3cc12`, the concentration giving a half-maximal response (EC50) is 800 µM.

As for `Cc1c(CCC(=O)Nc2ccc(O)cc2)c(=O)oc2c(C)c3oc4c(c3cc12)CCCC4`, the concentration for a half-maximal effect (EC50) was 3000 µM.

Regarding `Cc1c(CCC(=O)Nc2ccc(C(=O)O)cc2)c(=O)oc2cc3occ(C(C)(C)C)c3cc12`, the EC50 was determined as 60 µM.

For `Cc1c(CC(=O)NCCCC(=O)O)c(=O)oc2c(C)c3occ(C(C)(C)C)c3cc12`, the EC50 stood at 600 µM.

For `Cc1oc2c(C)c3oc(=O)c(CC(=O)NC(Cc4ccccc4)C(=O)O)c(C)c3cc2c1C` (racemic), the concentration for a half-maximal effect (EC50) is 600 µM.

`Cc1c(CC(=O)Nc2ccc(NS(C)(=O)=O)cc2)c(=O)oc2c(C)c3oc4c(c3cc12)CCCC4`: the EC50 was 700 µM.

Take `Cc1c(CCC(=O)Nc2ccc(N)cc2)c(=O)oc2c(C)c3oc4c(c3cc12)CCCC4`: the EC50 turned out to be 3000 µM.

On to `Cc1c(CCC(=O)NC(Cc2ccccc2)C(=O)O)c(=O)oc2c(C)c3occ(C(C)(C)C)c3cc12` (racemic), for which the EC50 is 60 µM.

Turning to `Cc1c(CCC(=O)Nc2ccc(CC(=O)O)cc2)c(=O)oc2cc3occ(C(C)(C)C)c3cc12`, the EC50 turned out to be 80 µM.

For `Cc1c(CCC(=O)NCc2ccccc2Cl)c(=O)oc2c(C)c3occ(C(C)(C)C)c3cc12`, the 50% effective concentration (EC50) is 4000 µM.

For `Cc1c(CC(=O)Nc2cccc(O)c2)c(=O)oc2c(C)c3oc4c(c3cc12)CCCC4`, the EC50 turned out to be 3000 µM.

As for `Cc1c(CCC(=O)NCc2ccc(C(=O)O)cc2)c(=O)oc2cc3occ(C(C)(C)C)c3cc12`, the EC50 was found to be 670 µM.

`Cc1c(CC(=O)NCc2ccc(C(=O)O)cc2)c(=O)oc2cc3occ(C(C)(C)C)c3cc12`: the concentration giving a half-maximal response (EC50) was 600 µM.

With `Cc1c(CCC(=O)NC(Cc2ccccc2)C(=O)O)c(=O)oc2cc3oc4c(c3cc12)CCCC4` (racemic), the concentration giving a half-maximal response (EC50) was found to be 100 µM.

Consider `Cc1oc2c(C)c3oc(=O)c(CCC(=O)NC(Cc4ccccc4)C(=O)O)c(C)c3cc2c1C` (racemic), for which the EC50 came to 1000 µM.

As to `Cc1c(CCC(=O)Nc2cccc(C(F)(F)F)c2)c(=O)oc2c(C)c3oc4c(c3cc12)CCCC4`, the EC50 is above 10000 µM.

Consider `Cc1c(CC(=O)Nc2ccccc2C(=O)O)c(=O)oc2cc3occ(C(C)(C)C)c3cc12`, for which the EC50 is 80 µM.

As to `Cc1c(CC(=O)Nc2ccc(O)cc2)c(=O)oc2c(C)c3oc4c(c3cc12)CCCC4`, the concentration for a half-maximal effect (EC50) was determined as 700 µM.

Regarding `Cc1c(CCC(=O)Nc2ccc(NS(C)(=O)=O)cc2)c(=O)oc2c(C)c3oc4c(c3cc12)CCCC4`, the 50% effective concentration (EC50) is 1000 µM.

Turning to `O=c1ccc2c(-c3ccccc3S(=O)(=O)O)c3ccc(O)c(O)c3oc-2c1O` [PYROGALLOL RED], the concentration for a half-maximal effect (EC50) stood at 30 µM.

As to `Cc1c(CC(=O)NC(Cc2ccccc2)C(=O)O)c(=O)oc2cc3oc4c(c3cc12)CCCC4` (racemic), the EC50 stood at 80 µM.

For `Cc1oc2c(C)c3oc(=O)c(CC(=O)Nc4cccc(C(=O)O)c4)c(C)c3cc2c1C`, the 50% effective concentration (EC50) is 600 µM.

Take `Cc1c(CC(=O)NCc2ccccc2Cl)c(=O)oc2c(C)c3occ(C(C)(C)C)c3cc12`: the EC50 came out at 5000 µM.

Turning to `Cc1c(CC(=O)NC(Cc2ccccc2)C(=O)O)c(=O)oc2cc3occ(C(C)(C)C)c3cc12` (configuration not stated), the EC50 was 600 µM.

Regarding `Cc1c(CC(=O)Nc2ccc(C(N)=O)cc2)c(=O)oc2c(C)c3oc4c(c3cc12)CCCC4`, the EC50 came to 700 µM.

For `Cc1c(CCC(=O)Nc2ccc(C(=O)O)cc2)c(=O)oc2c(C)c3occ(C(C)(C)C)c3cc12`, the EC50 stood at 40 µM.

`Cc1c(CC(=O)O)c(=O)oc2cc3occ(C(C)(C)C)c3cc12`: the concentration for a half-maximal effect (EC50) is 800 µM.

Regarding `Cc1c(CCC(=O)Nc2ccc(C(N)=O)cc2)c(=O)oc2c(C)c3oc4c(c3cc12)CCCC4`, the EC50 stood at 700 µM.

`Cc1oc2cc3oc(=O)c(CC(=O)Nc4cccc(C(=O)O)c4)c(C)c3cc2c1C`: the concentration for a half-maximal effect (EC50) is 700 µM.

As to `Cc1c(CC(=O)NC(Cc2ccccc2)C(=O)O)c(=O)oc2c(C)c3oc4c(c3cc12)CCCC4` (racemic), the concentration for a half-maximal effect (EC50) is 1000 µM.

In the case of `Cc1c(CC(=O)Nc2ccc(C(=O)O)cc2)c(=O)oc2c(C)c3oc4c(c3cc12)CCCC4`, the EC50 is 100 µM.

Take `CC(=O)Nc1ccc(NC(=O)Cc2c(C)c3cc4c5c(oc4c(C)c3oc2=O)CCCC5)cc1`: the concentration giving a half-maximal response (EC50) turned out to be 3000 µM.

Take `O=C1C=C/C(=C(/c2ccc(O)c(O)c2)c2ccccc2S(=O)(=O)O)C=C1O` [PYROCATECHOL VIOLET]: the 50% effective concentration (EC50) came out at 50 µM.

As for `Cc1c(CCC(=O)Nc2cccc(C(=O)O)c2)c(=O)oc2c(C)c3oc4c(c3cc12)CCCC4`, the concentration for a half-maximal effect (EC50) is 100 µM.

For `Cc1coc2c(C)c3oc(=O)c(CC(=O)NCc4ccccc4Cl)c(C)c3cc12`, the EC50 came out at 800 µM.

With `Cc1c(CCC(=O)Nc2ccc(C(=O)O)cc2)c(=O)oc2cc3oc4c(c3cc12)CCCC4`, the EC50 came to 10 µM.

With `Cc1oc2cc3oc(=O)c(CC(=O)Nc4ccc(C(=O)O)cc4)c(C)c3cc2c1C`, the EC50 worked out at 40 µM.

Regarding `Cc1c(CC(=O)Nc2ccc(C(=O)O)cc2)c(=O)oc2c(C)c3occ(C(C)(C)C)c3cc12`, the half-maximal effective concentration (EC50) stood at 60 µM.

`Cc1oc2c(C)c3oc(=O)c(CCC(=O)Nc4cccc(C(=O)O)c4)c(C)c3cc2c1C`: the EC50 amounted to 80 µM.

Regarding `Cc1c(CCC(=O)Nc2cccc(C(=O)O)c2)c(=O)oc2cc3occ(C(C)(C)C)c3cc12`, the EC50 came out at 60 µM.
